Common to all, as to format: ADME, organism-based
Series [1] in a line: Volume of distribution at steady state in Sprague-Dawley rat at 1 mg/kg, iv. The note with it: in vivo, read-out: Vdss. Summed up:
(§1)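 Male SD rats received 1 mg/kg intravenously. The vehicle was 10% 2-hydroxypropyl-beta-cyclodextrin or ethanol/PEG400/N,N-dimethylacetamide/water 1:4:1:4 (by volume), depending on compound. Plasma clearance (L/h/kg) and steady-state volume of distribution (L/kg) were derived.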

The nature of series [2]: Plasma clearance in Sprague-Dawley rat at 1 mg/kg, iv. Summed up:
as §1

Series [3] is described as follows: Oral bioavailability in Sprague-Dawley rat at 10 mg/kg. The note with it: in vivo. The gist of the method: (§2)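 Male SD rats were dosed orally at 10 mg/kg in 10% 2-hydroxypropyl-beta-cyclodextrin.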
Series [4] is described as follows: AUC in Sprague-Dawley rat at 10 mg/kg, po. The note with it: in vivo. Summed up:
as §2

Here are results for two compounds from ChEMBL document CHEMBL3763085, “Optimization of tetrahydronaphthalene inhibitors of Raf with selectivity over hERG” (Bioorg Med Chem Lett, 2016).

As to `CN(C)Cc1cc(C(=O)N[C@@H]2CCc3ccc(Oc4ccnc5c4CCC(=O)N5)cc3C2)cc(C(F)(F)F)c1.Cl.Cl`, the Vd in series [1] was 0.75 L/kg. In addition, in series [2], the clearance (as a rule, the volume of plasma or blood freed of the substance per unit of time) is 0.23 L/h/kg. The bioavailability (in general, dose-corrected exposure relative to a reference, in per cent) in series [3] amounted to 100%. For the same compound, the AUC (commonly concentration integrated over time) in series [4] amounted to 98.6 µM·h.

On to `Cl.Cn1cc(-c2cc(C(=O)N[C@@H]3CCc4ccc(Oc5ccnc6c5CCC(=O)N6)cc4C3)cc(C(F)(F)F)c2)cn1`, for which the Vd in series [1] worked out at 0.41 L/kg. The clearance in series [2] was 0.08 L/h/kg. Further, in series [3], the bioavailability was 54%. For the same compound, the AUC in series [4] came out at 126 µM·h.
